According to ChEMBL document CHEMBL5532695, “4-Trifluoromethyl bithiazoles as broad-spectrum antimicrobial agents for virus-related bacterial infections or co-infections” (RSC Med Chem, 2024):
Converted amounts (≈) assume the structure as drawn.

Assays:
rhinovirus A16 [1] = experiment: Antiviral activity against 7 times rupintrivir passaged resistance model of Human rhinovirus 16 infected in human HeLa cells assessed as inhibition of viral replication; assay type: functional, organism-based; conditions: Rhinovirus A
Method in brief: (§1)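 HeLa cells infected with RVA16 and serially passaged under compound, supernatants harvested at extensive CPE (3–6 dpi), clarified and titrated on HeLa; each passage used prior virus at MOI 0.01, drug concentration doubled when possible; after 7 passages RNA sequenced. Antiviral read-out: HeLa at 33 °C, 48 h, VP3 immunostaining with HRP secondary; EC50 from variable-slope sigmoidal fit.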

rhinovirus A16 [2] = experiment: Antiviral activity against 7 times N-(4'-(Trifluoromethyl)-2-((3-(trifluoromethyl)phenyl)amino)-[4,5'-bithiazol]-2'-yl)benzamide passaged resistance model of Human rhinovirus 16 infected in human HeLa cells assessed as inhibition of viral replication; assay type: functional, organism-based; conditions: Rhinovirus A; method in brief: as §1
rhinovirus A16 [3] = experiment: microbe, parasite or virus in culture; conditions: Rhinovirus A, HeLa, 48 h
[4] = biological target: Phosphatidylinositol 4-kinase beta (Homo sapiens, UniProt Q9UBF8); experiment: Inhibition of recombinant full length his tagged PI4KB (unknown origin) incubated for 10 mins in presence of ATP by ADP-glo kinase assay; conditions: read-out: IC50
[5] = Cytotoxicity against human HeLa cells assessed as reduction in cell viability by MTT assay; assay type: toxicity, cell-based
Method in brief: (§2)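 MTT viability on HeLa or VeroE6 cells, run in parallel with the antiviral assays. CC50 from variable-slope sigmoidal dose–response regression.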

[6] = Cytotoxicity against african green monkey Vero E6 cells assessed as reduction in cell viability by MTT assay; assay type: toxicity, cell-based; conditions: chlorocebus sabaeus, Vero E6 cells (Vero C1008); method in brief: as §2
Bacillus subtilis [7] = experiment: Antibacterial activity against Bacillus subtilis ATCC 6633 assessed as reduction in microbial growth measured after 18 hrs by CLSI based broth microdilution method; assay type: functional
Method in brief: (§3)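 MIC by CLSI broth microdilution in Mueller–Hinton medium, triplicate. Inoculum 5 × 10^4 CFU per well. Compounds taken up in DMSO (50 mg mL−1 stock) and diluted in medium. Read after 18 h at 35 ± 2 °C.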

Bacillus subtilis [8] = experiment: Bactericidal activity against Bacillus subtilis ATCC 6633 assessed as reduction in microbial growth measured after 18 hrs by CLSI based broth microdilution method; assay type: functional
Method in brief: (§4)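 MBC by CLSI broth microdilution in Mueller–Hinton medium, triplicate. Inoculum 5 × 10^4 CFU per well. Read after 18 h at 35 ± 2 °C.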

Enterococcus faecalis [9] = experiment: Antibacterial activity against Enterococcus faecalis ATCC 29212 assessed as reduction in microbial growth measured after 18 hrs by CLSI based broth microdilution method; assay type: functional; method in brief: as §3
Enterococcus faecalis [10] = experiment: Bactericidal activity against Enterococcus faecalis ATCC 29212 assessed as reduction in microbial growth measured after 18 hrs by CLSI based broth microdilution method; assay type: functional; method in brief: as §4
Streptococcus pyogenes [11] = experiment: Antibacterial activity against Streptococcus pyogenes ATCC 12344 assessed as reduction in microbial growth measured after 18 hrs by CLSI based broth microdilution method; assay type: functional; method in brief: as §3
Streptococcus pyogenes [12] = experiment: Bactericidal activity against Streptococcus pyogenes ATCC 12344 assessed as reduction in microbial growth measured after 18 hrs by CLSI based broth microdilution method; assay type: functional; method in brief: as §4
Staphylococcus aureus [13] = experiment: Antibacterial activity against Staphylococcus aureus ATCC 25923 assessed as reduction in microbial growth measured after 18 hrs by CLSI based broth microdilution method; assay type: functional; method in brief: as §3
Staphylococcus aureus [14] = experiment: Bactericidal activity against Staphylococcus aureus ATCC 25923 assessed as reduction in microbial growth measured after 18 hrs by CLSI based broth microdilution method; assay type: functional; method in brief: as §4
Escherichia coli [15] = experiment: Synergistic antibacterial activity against Escherichia coli CCUGT incubated for 18 to 24 hrs in presence of colistin by broth microdilution method; assay type: functional; conditions: time 18-24 hrs
Klebsiella pneumoniae = experiment: Synergistic antibacterial activity against Klebsiella pneumoniae ATCC 13833 incubated for 18 to 24 hrs in presence of colistin by broth microdilution method; assay type: functional; conditions: time 18-24 hrs
Acinetobacter baumannii [16] = experiment: Synergistic antibacterial activity against Acinetobacter baumannii ATCC 17978 incubated for 18 to 24 hrs in presence of colistin by broth microdilution method; assay type: functional; conditions: time 18-24 hrs
Pseudomonas aeruginosa [17] = experiment: Synergistic antibacterial activity against Pseudomonas aeruginosa ATCC 27853 incubated for 18 to 24 hrs in presence of colistin by broth microdilution method; assay type: functional; conditions: time 18-24 hrs
Staphylococcus aureus [18] = experiment: Antibacterial activity against methicillin-resistant Staphylococcus aureus ATCC 43300 assessed as reduction in microbial growth measured after 18 hrs by CLSI based broth microdilution method; assay type: functional
Method in brief: (§5)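 Gram-positive clinical isolates; compounds dissolved in DMSO (50 mg mL−1 stock) and diluted in medium; MIC by CLSI broth microdilution in Mueller–Hinton medium, inoculum 5 × 10^4 CFU per well, read after 18 h at 35 ± 2 °C; triplicate.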

Staphylococcus aureus [19] = experiment: Bactericidal activity against methicillin-resistant Staphylococcus aureus ATCC 43300 assessed as reduction in microbial growth measured after 18 hrs by CLSI based broth microdilution method; assay type: functional
Staphylococcus warneri [20] = experiment: Antibacterial activity against oxacillin-resistant Staphylococcus warneri SI-5/2011 assessed as reduction in microbial growth measured after 18 hrs by CLSI based broth microdilution method; assay type: functional; method in brief: as §5
Staphylococcus warneri [21] = experiment: Bactericidal activity against oxacillin-resistant Staphylococcus warneri SI-5/2011 assessed as reduction in microbial growth measured after 18 hrs by CLSI based broth microdilution method; assay type: functional
[22] = tested on: Staphylococcus haemolyticus; experiment: Antibacterial activity against oxacillin-resistant Staphylococcus haemolyticus SI-6/2011 assessed as reduction in microbial growth measured after 18 hrs by CLSI based broth microdilution method; assay type: functional; method in brief: as §5
[23] = tested on: Staphylococcus epidermidis; experiment: Antibacterial activity against linezolid-resistant Staphylococcus epidermidis SI-1266 assessed as reduction in microbial growth measured after 18 hrs by CLSI based broth microdilution method; assay type: functional; method in brief: as §5
[24] = tested on: Staphylococcus epidermidis; experiment: Bactericidal activity against linezolid-resistant Staphylococcus epidermidis SI-1266 assessed as reduction in microbial growth measured after 18 hrs by CLSI based broth microdilution method; assay type: functional
Enterococcus faecium [25] = experiment: Antibacterial activity against Vancomycin/teicoplanin resistant Enterococcus faecium SI-759 assessed as reduction in microbial growth measured after 18 hrs by CLSI based broth microdilution method; assay type: functional; method in brief: as §5
Enterococcus faecium [26] = experiment: Bactericidal activity against Vancomycin/teicoplanin resistant Enterococcus faecium SI-759 assessed as reduction in microbial growth measured after 18 hrs by CLSI based broth microdilution method; assay type: functional
Enterococcus faecium [27] = experiment: Antibacterial activity against Vancomycin resistant Enterococcus faecium SI-1831 assessed as reduction in microbial growth measured after 18 hrs by CLSI based broth microdilution method; assay type: functional; method in brief: as §5
Enterococcus faecium [28] = experiment: Bactericidal activity against Vancomycin resistant Enterococcus faecium SI-1831 assessed as reduction in microbial growth measured after 18 hrs by CLSI based broth microdilution method; assay type: functional
Enterococcus faecium [29] = experiment: Antibacterial activity against Vancomycin resistant Enterococcus faecium SI-3856B assessed as reduction in microbial growth measured after 18 hrs by CLSI based broth microdilution method; assay type: functional; method in brief: as §5
Enterococcus faecium [30] = experiment: Bactericidal activity against Vancomycin resistant Enterococcus faecium SI-3856B assessed as reduction in microbial growth measured after 18 hrs by CLSI based broth microdilution method; assay type: functional
Escherichia coli [31] = experiment: Synergistic antibacterial activity against colistin resistant mcr-positive Escherichia coli SI-63 incubated for 18 to 24 hrs in presence of colistin by broth microdilution method; assay type: functional; conditions: time 18-24 hrs
Method in brief: (§6)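 Minimum antibacterial concentration (MAC) by broth microdilution in Mueller–Hinton medium with a fixed subinhibitory colistin concentration of 2 μg mL−1 against colistin-resistant Gram-negative clinical isolates; inoculum 5 × 10^4 CFU per well, 35 ± 2 °C; triplicate.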

Acinetobacter baumannii [32] = experiment: Synergistic antibacterial activity against colistin/carbapenem resistant MDR Acinetobacter baumannii N50 incubated for 18 to 24 hrs in presence of colistin by broth microdilution method; assay type: functional; conditions: time 18-24 hrs; method in brief: as §6
Pseudomonas aeruginosa [33] = experiment: Synergistic antibacterial activity against colistin resistant MDR Pseudomonas aeruginosa SI-270 incubated for 18 to 24 hrs in presence of colistin by broth microdilution method; assay type: functional; conditions: time 18-24 hrs; method in brief: as §6
enterovirus D68 = experiment: microbe, parasite or virus in culture; conditions: Enterovirus D, HeLa, 48 h
Zika virus = experiment: microbe, parasite or virus in culture; conditions: Vero C1008, 72 h
Staphylococcus aureus [34] = experiment: Antibacterial activity against Staphylococcus aureus; assay type: functional

Sequence of Phosphatidylinositol 4-kinase beta (Q9UBF8 whole entry): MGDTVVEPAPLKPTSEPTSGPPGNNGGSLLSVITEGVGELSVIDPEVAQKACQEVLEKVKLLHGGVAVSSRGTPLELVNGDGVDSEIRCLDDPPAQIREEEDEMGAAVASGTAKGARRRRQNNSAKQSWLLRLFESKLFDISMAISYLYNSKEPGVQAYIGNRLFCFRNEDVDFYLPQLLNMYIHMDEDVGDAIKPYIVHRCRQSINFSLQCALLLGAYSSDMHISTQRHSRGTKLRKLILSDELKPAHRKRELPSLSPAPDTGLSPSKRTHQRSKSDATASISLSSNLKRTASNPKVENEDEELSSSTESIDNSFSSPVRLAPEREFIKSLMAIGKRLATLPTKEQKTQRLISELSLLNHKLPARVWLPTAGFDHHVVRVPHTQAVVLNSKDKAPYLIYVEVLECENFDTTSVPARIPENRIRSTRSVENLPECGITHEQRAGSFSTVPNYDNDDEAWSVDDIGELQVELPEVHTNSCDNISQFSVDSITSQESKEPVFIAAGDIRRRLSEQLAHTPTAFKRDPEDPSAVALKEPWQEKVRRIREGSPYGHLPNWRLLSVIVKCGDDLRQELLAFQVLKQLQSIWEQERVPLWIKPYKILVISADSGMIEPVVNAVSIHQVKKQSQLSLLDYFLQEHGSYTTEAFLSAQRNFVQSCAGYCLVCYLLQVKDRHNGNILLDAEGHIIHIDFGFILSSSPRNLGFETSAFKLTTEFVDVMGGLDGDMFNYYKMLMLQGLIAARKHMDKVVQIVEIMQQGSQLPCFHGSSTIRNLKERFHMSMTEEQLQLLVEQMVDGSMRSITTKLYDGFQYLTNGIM

CC(C)S(=O)(=O)n1c(N)nc2ccc(/C(=N/O)c3ccccc3)cc21 [ENVIROXIME]
EC50 (rhinovirus A16 [1]): 0.027 µM | EC50 (rhinovirus A16 [2]): 0.027 µM | EC50 (rhinovirus A16 [3]): 0.049 µM

CC(C)(C)C(=O)Nc1nc(C(F)(F)F)c(-c2csc(Nc3cccc(C(F)(F)F)c3)n2)s1
IC50 [4]: > 50 µM | CC50 [5]: 46 µM | CC50 [6]: > 50 µM | MIC (Bacillus subtilis [7]): 4 µg/mL | MBC (Bacillus subtilis [8]): 8 µg/mL | MIC (Enterococcus faecalis [9]): 8 µg/mL | MBC (Enterococcus faecalis [10]): > 32 µg/mL | MIC (Streptococcus pyogenes [11]): 4 µg/mL | MBC (Streptococcus pyogenes [12]): 4 µg/mL | MIC (Staphylococcus aureus [13]): 8 µg/mL | MBC (Staphylococcus aureus [14]): 32 µg/mL | MAC (Escherichia coli [15]): 4 µg/mL | MAC (Klebsiella pneumoniae): 4 µg/mL | MAC (Acinetobacter baumannii [16]): 4 µg/mL | MAC (Pseudomonas aeruginosa [17]): >64 µg/mL | MIC (Staphylococcus aureus [18]): 4 µg/mL | MBC (Staphylococcus aureus [19]): 32 µg/mL | MIC (Staphylococcus warneri [20]): 4 µg/mL | MBC (Staphylococcus warneri [21]): 64 µg/mL | MIC [22]: > 64 µg/mL | MIC [23]: 16 µg/mL | MBC [24]: > 64 µg/mL | MIC (Enterococcus faecium [25]): 2 µg/mL | MBC (Enterococcus faecium [26]): 4 µg/mL | MIC (Enterococcus faecium [27]): 2 µg/mL | MBC (Enterococcus faecium [28]): > 64 µg/mL | MIC (Enterococcus faecium [29]): 4 µg/mL | MBC (Enterococcus faecium [30]): > 64 µg/mL | MAC (Escherichia coli [31]): 0.5 µg/mL | MAC (Acinetobacter baumannii [32]): 0.03 µg/mL | MAC (Pseudomonas aeruginosa [33]): 2 µg/mL | IC50 (rhinovirus A16 [3]): 1.82 µM | IC50 (enterovirus D68): 8.37 µM | IC50 (Zika virus): 11.5 µM

CC(C)(C)C(=O)Nc1nc(C(F)(F)F)c(-c2csc(Nc3cccc(C(=O)O)c3)n2)s1
MIC (Staphylococcus aureus [34]): 32 µg/mL (≈ 68 µM)
